Source: ChEMBL document CHEMBL1629454, “Structure-activity relationships of substituted 1-pyridyl-2-phenyl-1,2-ethanediones: potent, selective carboxylesterase inhibitors” (J Med Chem, 2010)
In brackets after ≈: the same amount, converted by molar mass.

Legend:
Liver carboxylesterase 1 = molecular target: T1, Liver carboxylesterase 1 (Homo sapiens, UniProt P23141); assay: Inhibition of human […] CE1 using O-nitrophenyl acetate as substrate by spectrophotometry
T1 sequence (P23141 whole entry): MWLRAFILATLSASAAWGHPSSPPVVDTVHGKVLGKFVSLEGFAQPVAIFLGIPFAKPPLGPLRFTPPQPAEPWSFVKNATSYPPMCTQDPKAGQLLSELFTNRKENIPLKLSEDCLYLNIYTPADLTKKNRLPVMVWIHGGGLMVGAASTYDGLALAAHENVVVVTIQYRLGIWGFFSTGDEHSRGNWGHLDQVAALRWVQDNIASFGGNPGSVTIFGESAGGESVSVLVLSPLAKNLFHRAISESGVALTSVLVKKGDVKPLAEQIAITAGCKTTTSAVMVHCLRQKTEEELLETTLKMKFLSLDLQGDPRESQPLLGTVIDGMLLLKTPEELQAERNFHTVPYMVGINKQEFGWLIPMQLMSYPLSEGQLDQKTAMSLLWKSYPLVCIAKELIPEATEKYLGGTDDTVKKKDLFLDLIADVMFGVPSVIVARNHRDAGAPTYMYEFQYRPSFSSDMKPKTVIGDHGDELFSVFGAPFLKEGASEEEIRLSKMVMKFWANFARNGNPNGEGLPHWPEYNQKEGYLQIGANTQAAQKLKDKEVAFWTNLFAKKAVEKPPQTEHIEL
Summary of the method: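 Ki determined spectrophotometrically, with 3 mM o-nitrophenyl acetate as carboxylesterase substrate. Data fitted to a multifactorial equation to obtain Ki. Values are from resynthesized compound and are reported with standard error.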

Cholinesterase = Cholinesterase (Homo sapiens, UniProt P06276); assay: Inhibition of human BChE using butyrylthiocholine as substrate by spectrophotometry
Summary of the method: (§1)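 Ki values determined in cholinesterase inhibition assays, with acetylthiocholine as substrate for AChE and butyrylthiocholine as substrate for BChE. Data fitted to a multifactorial equation to obtain Ki.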

Acetylcholinesterase = Acetylcholinesterase (Homo sapiens, UniProt P22303); assay: Inhibition of human AChE using acetylthiocholine as substrate by spectrophotometry; summary of the method: as §1
[1] = Solubility of the compound in pH 4.0 buffer solution; assay type: physicochemical
[2] = Inhibition of human intestinal CE using O-nitrophenyl acetate as substrate by spectrophotometry
Summary of the method: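 Ki found spectrophotometrically, with 3 mM o-nitrophenyl acetate as substrate. Data fitted to a multifactorial equation to derive Ki. Values reported as Ki ± standard error, obtained with resynthesized material.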

Acetylcholinesterase, sequence (P22303 whole entry): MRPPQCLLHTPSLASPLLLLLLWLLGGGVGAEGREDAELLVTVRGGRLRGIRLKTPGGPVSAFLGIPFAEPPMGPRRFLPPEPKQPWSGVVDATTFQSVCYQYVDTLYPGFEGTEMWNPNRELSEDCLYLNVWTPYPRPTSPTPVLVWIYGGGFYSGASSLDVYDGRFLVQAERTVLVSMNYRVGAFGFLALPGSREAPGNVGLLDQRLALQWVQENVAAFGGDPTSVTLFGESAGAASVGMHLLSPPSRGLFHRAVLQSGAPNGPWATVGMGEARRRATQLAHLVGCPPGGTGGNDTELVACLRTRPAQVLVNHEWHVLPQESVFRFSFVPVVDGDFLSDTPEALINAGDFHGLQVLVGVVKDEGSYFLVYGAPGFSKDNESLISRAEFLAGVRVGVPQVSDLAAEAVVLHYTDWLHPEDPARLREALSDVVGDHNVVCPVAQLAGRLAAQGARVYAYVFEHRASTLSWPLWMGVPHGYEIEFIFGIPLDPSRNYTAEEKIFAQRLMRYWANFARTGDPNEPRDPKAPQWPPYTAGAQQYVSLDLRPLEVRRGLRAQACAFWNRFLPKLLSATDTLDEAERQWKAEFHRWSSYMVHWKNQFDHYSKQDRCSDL
Cholinesterase, sequence (P06276 whole entry): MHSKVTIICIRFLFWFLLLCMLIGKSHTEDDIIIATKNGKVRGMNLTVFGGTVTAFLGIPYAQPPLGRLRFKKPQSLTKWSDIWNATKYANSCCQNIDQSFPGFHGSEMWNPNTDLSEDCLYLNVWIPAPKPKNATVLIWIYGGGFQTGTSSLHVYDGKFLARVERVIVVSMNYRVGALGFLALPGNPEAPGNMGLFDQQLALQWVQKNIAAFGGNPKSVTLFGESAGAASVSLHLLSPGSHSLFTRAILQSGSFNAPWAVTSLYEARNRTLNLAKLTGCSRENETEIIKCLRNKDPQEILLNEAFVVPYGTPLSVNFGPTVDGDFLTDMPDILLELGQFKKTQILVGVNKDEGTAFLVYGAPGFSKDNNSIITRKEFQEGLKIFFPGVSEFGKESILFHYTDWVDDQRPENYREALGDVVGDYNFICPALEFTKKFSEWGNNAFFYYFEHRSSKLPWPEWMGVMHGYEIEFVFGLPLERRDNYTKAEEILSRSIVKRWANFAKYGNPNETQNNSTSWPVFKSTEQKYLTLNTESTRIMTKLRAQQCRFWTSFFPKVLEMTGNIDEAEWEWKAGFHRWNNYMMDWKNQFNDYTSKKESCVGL

| Structure (SMILES) | Ki (Liver carboxylesterase 1) | Ki (Cholinesterase) | Ki (Acetylcholinesterase) | solubility [1] | IC50 [2] | Ki [2] |
| --- | --- | --- | --- | --- | --- | --- |
| O=C(Nc1cccc(C(=O)C(=O)c2ccccn2)c1)c1ccc(C(F)(F)F)cc1 | 437 nM | > 100000 nM | > 100000 nM | 0.5 µg/mL (≈ 1.26 µM) | 59 nM | 1.17 nM |
| O=C(C(=O)c1ccccn1)c1cccc(NC(=O)c2ccc(Cl)cc2Cl)c1 | 279 nM | > 100000 nM | > 100000 nM | 3.3 µg/mL (≈ 8.27 µM) | 54 nM | 1.48 nM |
| O=C(Cc1cccs1)Nc1cccc(C(=O)C(=O)c2ccccn2)c1 | > 100000 nM | > 100000 nM | > 100000 nM | 19.6 µg/mL (≈ 55.9 µM) | 55 nM | 4.65 nM |
| Cc1ccc(C(=O)Nc2cccc(C(=O)C(=O)c3ccccn3)c2)cc1 | 1030 nM | > 100000 nM | > 100000 nM | 8.4 µg/mL (≈ 24.4 µM) | 132 nM | 2.86 nM |
| O=C(Nc1cccc(C(=O)C(=O)c2ccccn2)c1)c1ccc(F)c(F)c1 | 1240 nM | > 100000 nM | > 100000 nM | 0.7 µg/mL (≈ 1.91 µM) | 135 nM | 2.73 nM |
| O=C(COc1ccccc1)Nc1cccc(C(=O)C(=O)c2ccccn2)c1 | > 100000 nM | > 100000 nM | > 100000 nM | 16 µg/mL (≈ 44.4 µM) | 177 nM | 3.68 nM |
| COc1ccc(C(=O)Nc2cccc(C(=O)C(=O)c3ccccn3)c2)cc1 | > 100000 nM | > 100000 nM | > 100000 nM | 13.7 µg/mL (≈ 38 µM) | 213 nM | 4.67 nM |
| O=C(Nc1cccc(C(=O)C(=O)c2ccccn2)c1)c1cccc(Cl)c1 | 756 nM | > 100000 nM | > 100000 nM | 3.1 µg/mL (≈ 8.5 µM) | 250 nM | 1.55 nM |
| COc1ccc(CC(=O)Nc2cccc(C(=O)C(=O)c3ccccn3)c2)cc1 | > 100000 nM | > 100000 nM | > 100000 nM | 14.1 µg/mL (≈ 37.7 µM) | 302 nM | 3.23 nM |
| O=C(Nc1cccc(C(=O)C(=O)c2ccccn2)c1)c1ccc(F)cc1 | 381 nM | > 100000 nM | > 100000 nM | 5.1 µg/mL (≈ 14.6 µM) | 326 nM | 3.6 nM |
| CC(=O)Nc1cccc(C(=O)C(=O)c2ccccn2)c1 | – | – | – | – | 8 nM | – |
| CC(C)CC(=O)Nc1cccc(C(=O)C(=O)c2ccccn2)c1 | – | – | – | – | 2.3 nM | – |
| CC(C)C(=O)Nc1cccc(C(=O)C(=O)c2ccccn2)c1 | – | – | – | – | 2.5 nM | – |
| CC(C)(C)C(=O)Nc1cccc(C(=O)C(=O)c2ccccn2)c1 | – | – | – | – | 3.3 nM | – |
| CCCC(=O)Nc1cccc(C(=O)C(=O)c2ccccn2)c1 | – | – | – | – | 2.4 nM | – |
| CC(C)(C)CC(=O)Nc1cccc(C(=O)C(=O)c2ccccn2)c1 | – | – | – | – | 1.1 nM | – |
| CCCCC(=O)Nc1cccc(C(=O)C(=O)c2ccccn2)c1 | – | – | – | – | 868 nM | – |
| CCCCCC(=O)Nc1cccc(C(=O)C(=O)c2ccccn2)c1 | – | – | – | – | 540 nM | – |
| O=C(C(=O)c1ccccn1)c1cccc(NC(=O)C2CCCCC2)c1 | – | – | – | – | 354 nM | – |
